The entries come from a sample that favours hits as a whole.
KDM4C inh – inhibitors of human demethylase GASC-1 KDM4C. GST-KDM4C 2-372, H3K9me3 peptide, LANCE TR-FRET. inhibition, % at 12.5 µM. 96,000 compounds, 0.15% hits. AID 720574;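 active means mean replicate inhibition above about 25%, with at least 55% of replicates also reaching it, limit read from the data, passing the limit was not always enough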
Target sequence (Q9H3R0 2-372 limits assumed): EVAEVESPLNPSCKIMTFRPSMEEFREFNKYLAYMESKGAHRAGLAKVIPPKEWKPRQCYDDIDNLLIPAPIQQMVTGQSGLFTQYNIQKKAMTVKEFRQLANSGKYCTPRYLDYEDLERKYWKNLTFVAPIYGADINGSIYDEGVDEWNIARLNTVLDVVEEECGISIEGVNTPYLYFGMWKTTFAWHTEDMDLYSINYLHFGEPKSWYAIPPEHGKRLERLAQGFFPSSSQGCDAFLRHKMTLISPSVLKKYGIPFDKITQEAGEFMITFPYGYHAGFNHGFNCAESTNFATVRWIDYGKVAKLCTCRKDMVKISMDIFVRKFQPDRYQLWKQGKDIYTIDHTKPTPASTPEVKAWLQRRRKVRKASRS
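Assay system: GST-GASC-1 enzyme fragment 2-372 | Amount: 10 nM enzyme | Medium: HEPES buffer, pH 7.5, plus ascorbate | Reagent: H3K9me3 peptide substrate, Fe(II), 2-oxoglutarate | Doses: Single-point compound screen | Incubation: 30 min demethylation and 1 h detection at room temperature | Measured by: LANCE TR-FRET, excitation 340 nm, emissions 618 and 671 nm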
Pf Dd2 growth – inhibitors of Plasmodium falciparum Dd2 growth | AID 1159554 | P. falciparum Dd2 growth, SYBR Green, 72 h; stronger effect = lower value | 94,000 compounds, 2.3% hits | activity change, % at 10 µM; in the data active means activity change below about -80%
IDH1 mut inh – blocks human IDH1 R132H reductase activity. inhibition, % at 10 µM. diaphorase/resazurin fluorescence, 60 min. 70,000 compounds, 0.18% hits. AID 624101; in the data active means inhibition above about 34%
Numbers stand for hits; n = inactive; x = no result given; ! = not confirmed by another sample.

SMILES	KDM4C inh	Pf Dd2 growth	IDH1 mut inh
C/C=C/c1ccc(C2[C@@H]3CN(Cc4cccnc4)C[C@H]2N3)cc1 (some centres undefined)	n	-84!	x
O=C(Cc1ccccc1)N1CC2(C1)[C@H](c1ccccc1)[C@H](CO)N2Cc1cccc(Cl)c1	n	n	x
COC(=O)[C@@H]1[C@@H](CO)[C@@H]2Cn3c(ccc(C4=CCCCC4)c3=O)[C@H]1N2Cc1ccccc1OC	n	n	x
COC(=O)[C@H]1[C@H](CO)[C@H]2Cn3c(ccc(/C=C/c4ccccc4)c3=O)[C@@H]1N2CC1CCCC1	n	n	x
C/C=C/c1ccc(C2[C@@H]3CN(Cc4ccccn4)C[C@H]2N3)cc1 (some centres undefined)	n	n	x
N#CC(C#N)=Cc1ccc(O)cc1	x	x	n
C/C=C/c1ccc(C2[C@@H]3CN(Cc4cccc(F)c4)C[C@H]2N3)cc1 (some centres undefined)	n	-88!	x
Cc1ccc(OC(=O)N(C)C[C@H]2OCc3ccccc3-c3c(n(C)c4ccccc34)C(=O)N([C@H](C)CO)C[C@@H]2C)cc1	n	-87	x
COC(=O)[C@@H]1[C@@H](CO)[C@@H]2Cn3c(ccc(-c4ccccc4)c3=O)[C@H]1N2CC1CC1	n	n	x
N#CC(C#N)=Cc1cc(O)c(O)c(O)c1	x	x	33
Cc1ccc(OC(=O)N(C)C[C@@H]2OCc3ccccc3-c3c(n(C)c4ccccc34)C(=O)N([C@@H](C)CO)C[C@@H]2C)cc1	n	n	x
C/C=C/c1ccc(C2[C@@H]3CN(C(C)=O)C[C@H]2N3)cc1 (some centres undefined)	n	n	x

Bioassay records deposited in PubChem by Broad Institute.
